# Results reported in ChEMBL document CHEMBL1127048, “A potent new class of kappa-receptor agonist: 4-substituted 1-(arylacetyl)-2-[(dialkylamino)methyl]piperazines” (J Med Chem, 1993).
# Columns and labels:
# Mus musculus [1] = assay: In vivo antinociceptive activity was determined using mouse acetylcholine induced abdominal constriction test following subcutaneous administration; range (0.03-0.08); type: functional; details: Abdomen, sc
# Summary of the method: (§1)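 Mice given compound by subcutaneous injection, then challenged with acetylcholine to induce abdominal constrictions. Antinociceptive ED50 determined in mg/kg sc, with a bracketed range reported alongside.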
# Mus musculus [2] = assay: In vivo antinociceptive activity was determined using mouse acetylcholine induced abdominal constriction test following subcutaneous administration; range (0.12-0.48); type: functional; details: Abdomen, sc; summary of the method: as §1
# Mus musculus [3] = assay: In vivo antinociceptive activity was determined using mouse acetylcholine induced abdominal constriction test following subcutaneous administration; range (0.012-0.032); type: functional; details: Abdomen, sc; summary of the method: as §1
# Mus musculus [4] = assay: In vivo antinociceptive activity was determined using mouse acetylcholine induced abdominal constriction test following subcutaneous administration; type: functional; details: Abdomen, sc; summary of the method: as §1
# Mus musculus [5] = assay: In vivo antinociceptive activity was determined using mouse acetylcholine induced abdominal constriction test following subcutaneous administration; range (0.024-0.066); type: functional; details: Abdomen, sc; summary of the method: as §1
# Mus musculus [6] = assay: In vivo antinociceptive activity was determined using mouse acetylcholine induced abdominal constriction test following subcutaneous administration; range (0.059-0.173); type: functional; details: Abdomen, sc; summary of the method: as §1
# Mus musculus [7] = assay: In vivo antinociceptive activity was determined using mouse acetylcholine induced abdominal constriction test following subcutaneous administration; range (0.01-0.02); type: functional; details: Abdomen, sc; summary of the method: as §1
# [8] = target: Kappa-type opioid receptor (Homo sapiens) (UniProt P41145); details: Oryctolagus cuniculus; Vas deferens
# Kappa-type opioid receptor (Homo sapiens), sequence (P41145 whole entry): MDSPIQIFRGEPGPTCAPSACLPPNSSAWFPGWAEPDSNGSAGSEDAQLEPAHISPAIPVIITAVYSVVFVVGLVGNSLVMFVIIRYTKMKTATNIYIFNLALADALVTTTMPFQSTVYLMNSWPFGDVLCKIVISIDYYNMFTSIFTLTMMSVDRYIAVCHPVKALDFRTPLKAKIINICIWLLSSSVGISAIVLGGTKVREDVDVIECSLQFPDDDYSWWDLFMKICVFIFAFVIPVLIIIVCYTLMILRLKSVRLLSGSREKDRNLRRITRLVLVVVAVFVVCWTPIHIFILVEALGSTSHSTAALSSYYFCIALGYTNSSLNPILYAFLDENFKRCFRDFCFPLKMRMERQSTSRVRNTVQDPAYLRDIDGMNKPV
# Mus musculus [9] = assay: In vivo antinociceptive activity was determined using mouse acetylcholine induced abdominal constriction test following subcutaneous administration; range (0.00027-0.00086); type: functional; details: Abdomen, sc; summary of the method: as §1
# Rattus norvegicus [10] = assay: In vivo antinociceptive activity was determined using rat paw pressure test following subcutaneous administration; range (0.00058-0.0014); type: functional; details: sc
# Mus musculus [11] = assay: In vivo antinociceptive activity was determined using mouse acetylcholine induced abdominal constriction test following oral administration; range (0.005-0.035); type: functional; details: Abdomen
# Mu-type opioid receptor = Mu-type opioid receptor (Rattus norvegicus, UniProt P33535); assay: In vitro inhibitory activity against mu specific tissue of rat vas deferens; type: functional, tissue-based
# Mu-type opioid receptor, sequence (P33535 whole entry): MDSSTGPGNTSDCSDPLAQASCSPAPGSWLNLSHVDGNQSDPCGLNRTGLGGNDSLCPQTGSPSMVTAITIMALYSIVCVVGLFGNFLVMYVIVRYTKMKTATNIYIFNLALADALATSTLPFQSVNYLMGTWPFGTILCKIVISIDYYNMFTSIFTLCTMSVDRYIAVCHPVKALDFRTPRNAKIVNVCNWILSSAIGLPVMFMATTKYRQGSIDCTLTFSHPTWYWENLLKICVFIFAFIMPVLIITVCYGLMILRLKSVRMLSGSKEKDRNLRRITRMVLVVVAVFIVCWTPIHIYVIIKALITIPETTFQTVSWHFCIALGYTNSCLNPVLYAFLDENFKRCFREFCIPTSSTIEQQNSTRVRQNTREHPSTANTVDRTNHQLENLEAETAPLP
# Mus musculus [12] = assay: In vivo antinociceptive activity was determined using mouse acetylcholine induced abdominal constriction test following subcutaneous administration; range (0.00012-0.00045); type: functional; details: Abdomen, sc; summary of the method: as §1
# Mus musculus [13] = assay: In vivo antinociceptive activity was determined using mouse acetylcholine induced abdominal constriction test following subcutaneous administration; range (0.007-0.018); type: functional; details: Abdomen, sc; summary of the method: as §1
# Mus musculus [14] = assay: In vivo antinociceptive activity was determined using mouse acetylcholine induced abdominal constriction test following subcutaneous administration; range (0.0003-0.002); type: functional; details: Abdomen, sc; summary of the method: as §1
# [15] = In vitro agonist activity at kappa opioid receptor in rabbit vas deferens.
# Mus musculus [16] = assay: In vivo antinociceptive activity was determined using mouse acetylcholine induced abdominal constriction test following subcutaneous administration; range (0.000033-0.000241); type: functional; details: Abdomen, sc; summary of the method: as §1
# Mus musculus [17] = assay: In vivo antinociceptive activity was determined using mouse acetylcholine induced abdominal constriction test following subcutaneous administration; range (0.04-0.15); type: functional; details: Abdomen, sc; summary of the method: as §1
# Rattus norvegicus [18] = species on record: Rattus norvegicus; assay: Agonistic/Antagonistic activity in rat vas deferens (RVD) at 10e-5 M; not active; type: functional
# Mus musculus [19] = assay: In vivo antinociceptive activity was determined using mouse acetylcholine induced abdominal constriction test following subcutaneous administration; range (0.015-0.037); type: functional; details: Abdomen, sc; summary of the method: as §1
# Mus musculus [20] = assay: In vivo antinociceptive activity was determined using mouse acetylcholine induced abdominal constriction test following subcutaneous administration; range (0.002-0.007); type: functional; details: Abdomen, sc; summary of the method: as §1
# Mus musculus [21] = assay: In vivo antinociceptive activity was determined using mouse acetylcholine induced abdominal constriction test following subcutaneous administration; range (0.20-1.09); type: functional; details: Abdomen, sc; summary of the method: as §1
structure (smiles),measurement,setting,value
CCC(=O)N1CCN(C(=O)Cc2ccc(Cl)c(Cl)c2)C(CN2CCCC2)C1 (stereo not drawn),ED50,Mus musculus [1],50 µg/kg
O=CN1CCN(C(=O)Cc2ccc(Cl)c(Cl)c2)C(CN2CCCC2)C1 (stereo not drawn),ED50,Mus musculus [2],230 µg/kg
C=CC(=O)N1CCN(C(=O)Cc2ccc(Cl)c(Cl)c2)C(CN2CCCC2)C1 (stereo not drawn),ED50,Mus musculus [3],20 µg/kg
CN1CC[C@]23c4c5ccc(O)c4O[C@H]2[C@@H](O)C=C[C@H]3[C@H]1C5 [MORPHINE],ED50,Mus musculus [4],470 µg/kg
COC(=O)N1CCN(C(=O)Cc2ccc(Cl)c(Cl)c2)C(CN2CCC(O)C2)C1 (stereo not drawn),ED50,Mus musculus [5],44 µg/kg
COC(=O)/C=C1\CCN(CC2CN(C(=O)OC)CCN2C(=O)Cc2ccc(Cl)c(Cl)c2)C1 (stereo not drawn),ED50,Mus musculus [6],100 µg/kg
COC(=O)N1CCN(C(=O)Cc2ccc(Cl)c(Cl)c2)C(CN(C)C)C1 (stereo not drawn),ED50,Mus musculus [7],16 µg/kg
COC(=O)N1CCN(C(=O)Cc2ccc(Cl)c(Cl)c2)C(CN2CCCC2)C1 (stereo not drawn),pKB,[8],7.7
same,ED50,Mus musculus [9],0.52 µg/kg
same,ED50,Rattus norvegicus [10],0.93 µg/kg
same,ED50,Mus musculus [11],12 µg/kg
same,IC50,Mu-type opioid receptor,> 10000 nM
same,ED50,Mus musculus [12],0.25 µg/kg
CCOC(=O)N1CCN(C(=O)Cc2ccc(Cl)c(Cl)c2)C(CN2CCCC2)C1 (stereo not drawn),ED50,Mus musculus [13],10 µg/kg
O=C(Cc1ccc(Cl)c(Cl)c1)N1CCC2(CC1CN1CCCC1)OCCO2 (stereo not drawn),ED50,Mus musculus [14],1 µg/kg
same,IC50,[15],0.1 nM
COC(=O)N1CCN(C(=O)Cc2ccc(Cl)c(Cl)c2)C(CN2CC=CCC2)C1 (stereo not drawn),ED50,Mus musculus [16],0.096 µg/kg
CC(=O)N1CCN(C(=O)Cc2ccc(Cl)c(Cl)c2)C(CN2CCCC2)C1 (stereo not drawn),ED50,Mus musculus [17],80 µg/kg
same,IC50,Rattus norvegicus [18],Not Active
CCCOC(=O)N1CCN(C(=O)Cc2ccc(Cl)c(Cl)c2)C(CN2CCCC2)C1 (stereo not drawn),ED50,Mus musculus [4],680 µg/kg
COC(=O)N1CCN(C(=O)Cc2ccc(Cl)c(Cl)c2)C(CN2CCC(=O)C2)C1 (stereo not drawn),ED50,Mus musculus [19],23 µg/kg
COC(=O)/C=C1/CCN(CC2CN(C(=O)OC)CCN2C(=O)Cc2ccc(Cl)c(Cl)c2)C1 (stereo not drawn),ED50,Mus musculus [20],4 µg/kg
CCCC(=O)N1CCN(C(=O)Cc2ccc(Cl)c(Cl)c2)C(CN2CCCC2)C1 (stereo not drawn),ED50,Mus musculus [21],410 µg/kg
